# Calls of active or inactive are those of the source. No cut-off for these calls is given here.
# Tests used:
# [1] = molecular target: T1, NAD-dependent protein deacetylase sirtuin-1 (Homo sapiens) (UniProt Q96EB6); test: Inhibition of human SIRT1 at 50 uM
# T1 sequence (whole entry): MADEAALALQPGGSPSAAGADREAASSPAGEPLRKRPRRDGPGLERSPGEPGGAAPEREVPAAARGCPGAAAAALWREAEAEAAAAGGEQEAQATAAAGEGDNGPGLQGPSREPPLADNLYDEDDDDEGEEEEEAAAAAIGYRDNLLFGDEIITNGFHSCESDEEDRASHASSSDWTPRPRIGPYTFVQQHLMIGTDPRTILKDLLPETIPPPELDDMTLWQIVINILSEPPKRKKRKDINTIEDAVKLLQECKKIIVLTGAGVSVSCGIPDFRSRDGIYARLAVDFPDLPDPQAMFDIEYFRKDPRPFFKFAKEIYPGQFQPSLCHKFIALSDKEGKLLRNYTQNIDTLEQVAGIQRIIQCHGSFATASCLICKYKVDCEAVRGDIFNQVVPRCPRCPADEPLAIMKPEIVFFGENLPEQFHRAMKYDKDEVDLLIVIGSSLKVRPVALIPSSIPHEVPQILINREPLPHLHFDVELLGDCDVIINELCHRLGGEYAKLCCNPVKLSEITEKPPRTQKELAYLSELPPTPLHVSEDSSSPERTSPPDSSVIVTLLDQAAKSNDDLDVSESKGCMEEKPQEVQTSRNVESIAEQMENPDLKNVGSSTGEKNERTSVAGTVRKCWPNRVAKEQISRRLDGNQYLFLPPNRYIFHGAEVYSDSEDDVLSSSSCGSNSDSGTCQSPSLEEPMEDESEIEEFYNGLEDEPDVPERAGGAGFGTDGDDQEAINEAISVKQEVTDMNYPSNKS
# Method in brief: (§1)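 Homogeneous fluorescent deacetylase assay with recombinant SIRT1 or SIRT2 (SIRT2 full-length, N-terminal His6, expressed in E. coli BL21). Reaction held ZMAL substrate 10.5 µM and NAD+ 500 µM, run 4 h at 37 °C. Deacetylated product developed by tryptic digest; fluorescence read at ex 390/em 460 nm. Inhibition taken from remaining substrate versus no-inhibitor control. Run at least in duplicate, inhibitors added from DMSO stocks.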
# [2] = molecular target: T2, NAD-dependent protein deacetylase sirtuin-1 (Homo sapiens, UniProt Q96EB6); test: Inhibition of human SIRT1 by fluorescent deacetylase assay; method in brief: as §1
# T2 sequence (Q96EB6 whole entry): T1 sequence (whole entry)
# [3] = molecular target: T3, NAD-dependent protein deacetylase sirtuin-2 (Homo sapiens) (UniProt Q8IXJ6); test: Inhibition of SIRT2 in A549 cells assessed as ability to induce hyperacetylation of tubulin by Western blot analysis; assay type: cell-based
# T3 sequence (whole entry): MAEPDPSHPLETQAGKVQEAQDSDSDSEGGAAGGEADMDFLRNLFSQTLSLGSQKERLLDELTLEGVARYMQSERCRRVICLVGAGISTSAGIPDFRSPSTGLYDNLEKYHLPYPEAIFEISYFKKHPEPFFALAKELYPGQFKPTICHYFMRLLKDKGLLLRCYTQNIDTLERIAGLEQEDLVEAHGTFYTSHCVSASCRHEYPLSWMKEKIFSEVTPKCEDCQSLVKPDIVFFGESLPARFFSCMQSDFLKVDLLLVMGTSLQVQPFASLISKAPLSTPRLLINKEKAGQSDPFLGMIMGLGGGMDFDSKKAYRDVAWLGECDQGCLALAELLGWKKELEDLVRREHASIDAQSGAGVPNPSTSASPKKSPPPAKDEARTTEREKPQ
# Method in brief: (§2)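 A549 human lung carcinoma cells grown in DMEM with 10% FBS, penicillin-streptomycin and 2 mM L-glutamine. Plated 1 day before treatment, then exposed to compound for 6 h. Cells washed with PBS and lysed in buffer containing 400 nM TSA. Lysates run on 10% SDS-PAGE and western blotted for acetylated alpha-tubulin against total alpha-tubulin.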
# [4] = molecular target: T2, NAD-dependent protein deacetylase sirtuin-1; test: Inhibition of human SIRT1 by radioactive deacetylase assay
# Method in brief: (§3)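 Radioactive deacetylase assay with recombinant SIRT1 or SIRT2. Substrate was [3H]-acetylated histone H4 N-terminal peptide (residues 1-25). Released [3H]acetic acid quantified by scintillation counting.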
# [5] = molecular target: T4, NAD-dependent protein deacetylase sirtuin-2 (Homo sapiens, UniProt Q8IXJ6); test: Inhibition of human recombinant SIRT2 by fluorescent deacetylase assay
# T4 sequence (Q8IXJ6 whole entry): T3 sequence (whole entry)
# Method in brief: (§4)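 Homogeneous fluorescent deacetylase assay with recombinant SIRT1 or SIRT2 (SIRT2 full-length, N-terminal His6, expressed in E. coli BL21). Inhibition taken from remaining substrate versus no-inhibitor control. Run at least in duplicate, inhibitors added from DMSO stocks.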
# [6] = molecular target: T4, NAD-dependent protein deacetylase sirtuin-2; test: Inhibition of human recombinant SIRT2 by radioactive deacetylase assay; method in brief: as §3
# [7] = molecular target: T4, NAD-dependent protein deacetylase sirtuin-2; test: Inhibition of human recombinant SIRT2; method in brief: as §4
# [8] = molecular target: T2, NAD-dependent protein deacetylase sirtuin-1; test: Inhibition of human SIRT1; method in brief: as §4
# [9] = molecular target: T3, NAD-dependent protein deacetylase sirtuin-2 (Homo sapiens); test: Inhibition of human recombinant SIRT2 at 12.5 uM; method in brief: as §4
# [10] = molecular target: T3, NAD-dependent protein deacetylase sirtuin-2 (Homo sapiens); test: Inhibition of human recombinant SIRT2 at 50 uM
# Method in brief: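 N-terminally His6-tagged full-length human SIRT2, expressed in E. coli BL21. Homogeneous fluorescent deacetylase assay with ZMAL substrate (10.5 µM) and NAD+ (500 µM), 4 h at 37 °C. Inhibitor was added from DMSO stock. After stopping, a tryptic digest developed the fluorophore (ex 390/em 460 nm). Inhibition was taken from remaining substrate versus an uninhibited control, run at least in duplicate.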
# [11] = molecular target: T3, NAD-dependent protein deacetylase sirtuin-2 (Homo sapiens); test: Inhibition of SIRT2 in A549 cells assessed as ability to induce hyperacetylation of tubulin by Western blot analysis at 0.1 uM; assay type: cell-based; method in brief: as §2
compound,measurement,setting,value
O=C1Cc2c([nH]c3ccccc23)-c2ccccc2N1 [PAULLONE],inhibition,[1],49.4%
same,IC50,[2],50 µM
same,Activity,[3],Active
same,IC50,[4],8 µM
CN1C(=O)C(c2c[nH]c3ccccc23)=C(c2c[nH]c3ccccc23)C1=O,IC50,[5],33 µM
same,IC50,[2],> 50 µM
same,IC50,[6],24.1 µM
same,IC50,[7],33 µM
same,IC50,[8],> 50 µM
same,IC50,[4],15.7 µM
Oc1cc(O)cc(/C=C/c2ccc(O)c(O)c2)c1,inhibition,[9],> 60%
Cn1c2ccccc2c2c3c(c4c5ccccc5n(CCC#N)c4c21)CNC3=O [GO-6976],IC50,[7],> 100 µM
O=C1NC(=O)C(c2c[nH]c3cccc(F)c23)=C1c1cn(CCOC(CCO)C2COC3(CCCCC3)O2)c2ccccc12 (stereo unspecified),inhibition,[1],71.9%
same,IC50,[7],2.5 µM
CN(C)C[C@H]1OCCn2cc(c3ccccc32)C2=C(C(=O)NC2=O)c2cn(c3cccc(F)c23)C[C@H]1F,Activity,[1],inactive
same,IC50,[7],> 50 µM
O=C1NC(=O)C2=C1c1cn(c3ccccc13)CC[C@@H](C1COC3(CCCCC3)O1)OCCn1cc2c2c(F)cccc21 (stereo partly specified),inhibition,[1],55.7%
same,IC50,[7],20.8 µM
O=C1NC(=O)C(c2c[nH]c3ccccc23)=C1c1c[nH]c2ccccc12 [RO-316233],inhibition,[1],52.7%
same,IC50,[7],4.7 µM
CN1C(=O)C(c2cn(Cc3ccccc3)c3ccccc23)=C(c2cn(Cc3ccccc3)c3ccccc23)C1=O,IC50,[7],78.3 µM
O=Nc1c(-c2c(O)[nH]c3ccccc23)[nH]c2ccccc12,inhibition,[9],> 60%
O=C1Cc2c([nH]c3ccc(Br)cc23)-c2ccccc2N1 [KENPAULLONE],IC50,[7],> 100 µM
CCCCCCCn1cc(C2=C(c3cn(CCCCCCC)c4ccccc34)C(=O)N(C)C2=O)c2ccccc21,IC50,[7],> 100 µM
CN1CCCC1CCn1cc(C2=C(c3c[nH]c4ccccc34)C(=O)NC2=O)c2ccccc21 (stereo unspecified),inhibition,[1],58.2%
same,IC50,[7],8.3 µM
O=C1Nc2ccc(I)cc2C1=Cc1cc(Br)c(O)c(Br)c1,inhibition,[9],> 60%
COCc1cc(-c2c(COC)cc(O)c(O)c2O)c(O)c(O)c1O,inhibition,[9],> 60%
CC(=O)c1c(O)c(C)c(O)c(Cc2c(O)c3c(c(C(=O)/C=C/c4ccccc4)c2O)OC(C)(C)C=C3)c1O,inhibition,[9],> 60%
NC(=O)c1cccnc1,inhibition,[1],10.6%
COC(=O)/C=C/c1cc(O)ccc1O,inhibition,[9],> 60%
O=C1NC(=O)C(c2cn(CCOC(CCO)C3COC4(CCCCC4)O3)c3ccccc23)=C1c1c[nH]c2ccccc12 (stereo unspecified),inhibition,[1],77.5%
same,IC50,[7],2.8 µM
C=CC(=O)c1ccc2ccccc2c1,inhibition,[9],> 60%
ONC1=Nc2ccccc2-c2[nH]c3ccc(Br)cc3c2C1,inhibition,[10],43.1%
CN1C(=O)C(c2cn(CCCCCCCO)c3ccccc23)=C(c2cn(CCCCCCCO)c3ccccc23)C1=O,IC50,[7],> 100 µM
CC(/C=C/C(=O)NO)=C\[C@@H](C)C(=O)c1ccc(N(C)C)cc1,Activity,[11],Active
O=C1NC(=O)C(c2c[nH]c3cccc(F)c23)=C1c1cn(CCOC(CCO)C(O)CO)c2ccccc12 (stereo unspecified),inhibition,[1],29.9%
same,IC50,[7],9.5 µM
O=C1C(c2c[nH]c3ccccc23)=C(c2c[nH]c3ccccc23)C(=O)N1Cc1ccccc1,IC50,[7],40 µM
O=C1NC(=O)C2=C1c1cn(c3ccccc13)CCOC(C(O)CO)CCn1cc2c2c(F)cccc21 (stereo unspecified),Activity,[1],inactive
same,IC50,[7],> 50 µM
O=C(O)c1cc(NCc2cc(O)ccc2O)ccc1O,inhibition,[9],> 60%
CN[C@@H]1C[C@H]2O[C@@](C)([C@@H]1OC)n1c3ccccc3c3c4c(c5c6ccccc6n2c5c31)C(=O)NC4,Activity,[10],inactive
CN(C)CCCn1cc(C2=C(c3c[nH]c4ccccc34)C(=O)NC2=O)c2ccccc21 [GF-109203],IC50,[5],7.3 µM
same,IC50,[2],> 50 µM
same,IC50,[6],11.7 µM
same,IC50,[7],7.3 µM
same,IC50,[8],> 50 µM
same,IC50,[4],23 µM
same,inhibition,[9],> 60%
